≈ marks a conversion by molar mass, not a printed value. Calls of active or inactive are those of the source. No cut-off for these calls is given here.
Tests used:
Escherichia coli [1] = experiment: Antibacterial activity against Escherichia coli ATCC 8739 after 24 hrs by microtiter plate method; type: functional
Outline: (§1)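 Test concentrations reported in µg/mL. Gentamycin sulfate and ampicillin were the reference drugs.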

Klebsiella pneumoniae [2] = experiment: Antibacterial activity against Klebsiella pneumoniae ATCC 43816 after 24 hrs by microtiter plate method; type: functional; outline: as §1
Proteus vulgaris [3] = experiment: Antibacterial activity against Proteus vulgaris ATCC 13315 after 24 hrs by microtiter plate method; type: functional; outline: as §1
Staphylococcus aureus [4] = experiment: Antibacterial activity against methicillin-resistant Staphylococcus aureus NCTC 13616 after 24 hrs by microtiter plate method; type: functional
Bacillus spizizenii [5] = experiment: Antibacterial activity against Bacillus subtilis ATCC 6633 after 24 hrs by microtiter plate method; type: functional; outline: as §1
Bacillus cereus [6] = experiment: Antibacterial activity against Bacillus cereus ATCC 14579 after 24 hrs by microtiter plate method; type: functional; outline: as §1
Escherichia coli [7] = experiment: Bactericidal activity against Escherichia coli ATCC 8739 after 24 hrs; type: functional; conditions: for MBC: ATCC 8739, 24 h, read-out: MBC99.9
Outline: (§2)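 MBC determined by a standard MBC protocol alongside the MIC, with values in µg/mL. Gentamycin sulfate and ampicillin were the references.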

Klebsiella pneumoniae [8] = experiment: Bactericidal activity against Klebsiella pneumoniae ATCC 43816 after 24 hrs; type: functional; conditions: for MBC: ATCC 43816, 24 h, read-out: MBC99.9; outline: as §2
Proteus vulgaris [9] = experiment: Bactericidal activity against Proteus vulgaris ATCC 13315 after 24 hrs; type: functional; conditions: for MBC: ATCC 13315, 24 h, read-out: MBC99.9; outline: as §2
Staphylococcus aureus [10] = experiment: Bactericidal activity against methicillin-resistant Staphylococcus aureus NCTC 13616 after 24 hrs; type: functional; conditions: for MBC: NCTC 13616, 24 h, read-out: MBC99.9
Outline: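 MBC determined by a standard MBC protocol run alongside the MIC determination. Gentamycin sulfate and ampicillin served as reference drugs.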

Bacillus spizizenii [11] = experiment: Bactericidal activity against Bacillus subtilis ATCC 6633 after 24 hrs; type: functional; conditions: for MBC: ATCC 6633, 24 h, read-out: MBC99.9; outline: as §2
Bacillus cereus [12] = experiment: Bactericidal activity against Bacillus cereus ATCC 14579 after 24 hrs; type: functional; conditions: for MBC: ATCC 14579, 24 h, read-out: MBC99.9; outline: as §2
[13] = Anticancer activity against human DU145 cells assessed as cell viability after 48 hrs by MTT assay; type: functional, cell-based; conditions: DU-145, 48 h
Outline: (§3)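 MTT cytotoxicity assay in human DU-145 prostate, MCF-7 breast and HeLa cervical cancer cell lines. Doxorubicin was the reference drug.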

MCF7 = experiment: Anticancer activity against human MCF7 cells assessed as cell viability after 48 hrs by MTT assay; type: functional, cell-based; conditions: MCF7, 48 h; outline: as §3
HeLa = experiment: Anticancer activity against human HeLa cells assessed as cell viability after 48 hrs by MTT assay; type: functional, cell-based; outline: as §3
Staphylococcus aureus [14] = experiment: Antibacterial activity against methicillin-resistant Staphylococcus aureus NCTC 13616 assessed as growth inhibition at 100 ug/ml after 24 hrs by agar well diffusion method; type: functional, organism-based
Outline: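 Agar well diffusion assay with compounds applied to wells at several concentrations, including the 100 level reported here. The zone of inhibition was measured in mm. Gentamycin sulfate was the standard drug.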

Cytochrome P450 2A6 = molecular target: T1, Cytochrome P450 2A6 (Homo sapiens, UniProt P11509); experiment: Inhibition of human microsomal CYP2A6; type: ADME
T1 sequence (P11509 whole entry): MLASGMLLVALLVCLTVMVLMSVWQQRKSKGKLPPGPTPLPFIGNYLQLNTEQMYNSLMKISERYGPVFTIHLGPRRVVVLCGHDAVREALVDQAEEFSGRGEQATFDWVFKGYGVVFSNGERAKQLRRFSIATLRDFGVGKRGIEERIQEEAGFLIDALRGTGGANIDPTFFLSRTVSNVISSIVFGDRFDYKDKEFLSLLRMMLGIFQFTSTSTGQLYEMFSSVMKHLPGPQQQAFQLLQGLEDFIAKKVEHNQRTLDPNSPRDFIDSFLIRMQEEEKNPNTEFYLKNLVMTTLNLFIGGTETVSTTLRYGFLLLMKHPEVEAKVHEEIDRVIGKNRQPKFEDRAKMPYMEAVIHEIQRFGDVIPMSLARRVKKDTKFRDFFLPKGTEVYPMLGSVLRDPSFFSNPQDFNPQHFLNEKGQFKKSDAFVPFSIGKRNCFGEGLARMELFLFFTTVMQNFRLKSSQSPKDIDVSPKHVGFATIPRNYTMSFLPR

Row | Molecule | IC50 [13] [µM] | IC50 (MCF7) [µM] | IC50 (HeLa) [µM] | growth inhibition (GI) (Staphylococcus aureus [14]) | MIC (Escherichia coli [1]; ATCC 8739, 24 h) [µg/mL] | MIC (Klebsiella pneumoniae [2]; ATCC 43816, 24 h) [µg/mL] | MIC (Proteus vulgaris [3]; ATCC 13315, 24 h) [µg/mL] | MIC (Staphylococcus aureus [4]; NCTC 13616, 24 h) [µg/mL] | MIC (Bacillus spizizenii [5]; ATCC 6633, 24 h) [µg/mL] | MIC (Bacillus cereus [6]; ATCC 14579, 24 h) [µg/mL] | MBC (Escherichia coli [7]) [µg/mL] | MBC (Klebsiella pneumoniae [8]) [µg/mL] | MBC (Proteus vulgaris [9]) [µg/mL] | MBC (Staphylococcus aureus [10]) [µg/mL] | MBC (Bacillus spizizenii [11]) [µg/mL] | MBC (Bacillus cereus [12]) [µg/mL] | Ki (Cytochrome P450 2A6) [µM] | other results
1 | GENTAMICIN |  |  |  |  |  |  |  |  |  |  |  |  |  |  |  |  |  | MIC (Escherichia coli [1]): 2 µg/mL; MIC (Klebsiella pneumoniae [2]): 4 µg/mL; MIC (Proteus vulgaris [3]): 4 µg/mL; MIC (Staphylococcus aureus [4]): 22 µg/mL; MIC (Bacillus spizizenii [5]): 45 µg/mL; MIC (Bacillus cereus [6]): 10 µg/mL; MBC99.9 (Escherichia coli [7]): 8 µg/mL; MBC99.9 (Klebsiella pneumoniae [8]): 16 µg/mL; MBC99.9 (Proteus vulgaris [9]): 8 µg/mL; MBC99.9 (Staphylococcus aureus [10]): 50 µg/mL; MBC99.9 (Bacillus spizizenii [11]): 80 µg/mL; MBC99.9 (Bacillus cereus [12]): 22 µg/mL
2 | O=Cc1cn(-c2nc(-c3cc4ccccc4oc3=O)cs2)nc1-c1ccccc1 | > 100 | > 100 | > 100 | inactive | 135 (≈ 338 µM) | 150 (≈ 376 µM) | 133 (≈ 333 µM) | 150 (≈ 376 µM) | 132 (≈ 330 µM) | 145 (≈ 363 µM) | 270 (≈ 676 µM) | 225 (≈ 563 µM) | 200 (≈ 501 µM) | 300 (≈ 751 µM) | 260 (≈ 651 µM) | 290 (≈ 726 µM) | 0.013 | 
3 | O=Cc1cn(-c2nc(-c3cc4cc(Cl)ccc4oc3=O)cs2)nc1-c1ccccc1 | > 100 | > 100 | 12.8 | inactive | 135 (≈ 310 µM) | 129 (≈ 297 µM) | 130 (≈ 300 µM) | 150 (≈ 346 µM) | 130 (≈ 298 µM) | 139 (≈ 319 µM) | 265 (≈ 611 µM) | 190 (≈ 438 µM) | 260 (≈ 599 µM) | 300 (≈ 691 µM) | 190 (≈ 438 µM) | 275 (≈ 634 µM) | 0.00258 | 

Reference: ChEMBL document CHEMBL3739273, “Synthesis, biological activity evaluation and molecular docking studies of novel coumarin substituted thiazolyl-3-aryl-pyrazole-4-carbaldehydes” (Bioorg Med Chem Lett, 2015)
